Measured values from ChEMBL document CHEMBL5647697, “Akt inhibition synergizes with polycomb repressive complex 2 inhibition in the treatment of multiple myeloma” (2019).
The source made the active and inactive calls. The calls are words filed in the database; no cut-off is given here.

Experiments:
OPM-2/BTZ [1] = assay: Synergistic activity against human OPM-2/BTZ cells assessed as combination index preincubated in presence of 5 uM GSK126 for 72 hrs followed by compound addition at 0.5 uM incubated for 48 hrs by MTT assay; assay type: functional
NCI-H929 [2] = assay: Induction of apoptosis in human NCI-H929 cells assessed as necrotic cells preincubated in presence of 5 micromol/L UNC1999 for 48 hrs followed by compound addition at 2 micromol/L incubated for 12 hrs by annexin V/PI staining based flow cytometry (reference value: 2.61%); assay type: functional; conditions: dose 2 µmol/L, at 2 µM
OPM-2 [3] = assay: Synergistic activity against human OPM-2 cells assessed as combination index preincubated in presence of 5 uM GSK126 for 72 hrs followed by compound addition at 5 uM incubated for 48 hrs by MTT assay; assay type: functional
NCI-H929 [4] = assay: Induction of apoptosis in human NCI-H929 cells assessed as late apoptotic cells at 5 micromol/L incubated for 48 hrs by annexin V/PI staining based flow cytometry (reference value: […]%); assay type: functional; conditions: dose 5 µmol/L
NCI-H929 [5] = assay: Downregulation of E2F1 protein expression in human NCI-H929 cells incubated at 0.3 to 3 micromol/L for 48 hrs by Western blot analysis; assay type: functional, cell-based; conditions: dose 0.3-3 µmol/L
In short: (§1)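 MM.1S and H929 cells given TAS-117 at the indicated doses for 48 h. Protein levels assessed by immunoblot.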

MM1.S [6] = assay: Synergistic activity against human MM.1S cells assessed as combination index […] in presence of 2.5 uM GSK126 […] at 0.5 uM incubated for 48 hrs by MTT assay; assay type: functional
In short: (§2)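 Cells were exposed to the EZH2/EZH1 inhibitor (UNC1999 or GSK126) for 72 h in total, with the Akt inhibitor added for the last 48 h. Viability was read by MTS assay relative to untreated control cells, in triplicate. The combination index for each dose pair came from isobologram analysis.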

MM1.S [7] = assay: Synergistic activity against human MM.1S cells assessed as combination index […] at 0.125 uM incubated for 48 hrs MTT assay; assay type: functional; in short: as §2
OPM-2 [8] = assay: Synergistic activity against human OPM-2 cells assessed as combination index preincubated in presence of 5 uM UNC1999 for 72 hrs followed by compound addition at 2.5 uM incubated for 48 hrs by MTS assay
OPM-2/BTZ [9] = assay: Upregulation of EZH1 mRNA expression in human OPM-2/BTZ cells at 0.03 to 3 micromol/L after 6 to 48 hrs by qRT-PCR analysis; conditions: dose 0.03-3 µmol/L, time 6-48 hrs
MM1.S [10] = assay: Cytotoxicity against human MM1.S cells assessed as reduction in cell viability at 0.3125 to 10 micromol/L after 48 hrs by MTS assay; assay type: functional, cell-based; conditions: dose 0.3125-10 µmol/L
In short: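 Seven myeloma lines (MM.1S, H929, OPM2/BTZ among them) exposed to TAS-117 at increasing concentrations up to 10 μmol/L for 48 h. Viability read by MTS against an untreated control; mean ± SD of triplicates.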

OPM-2/BTZ [11] = assay: Synergistic activity against human OPM-2/BTZ cells assessed as combination index preincubated in presence of 2.5 uM GSK126 for 72 hrs followed by compound addition at 1 uM incubated for 48 hrs by MTT assay; assay type: functional
NCI-H929 [12] = assay: Downregulation of E2F1 mRNA expression in human NCI-H929 cells incubated at 0.3 to 3 micromol/L for 24 hrs by qRT-PCR analysis; assay type: functional, cell-based; conditions: dose 0.3-3 µmol/L
In short: (§3)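 MM.1S and H929 cells given TAS-117 at the indicated doses for 24 h. mRNA measured by RT-qPCR, fold change after normalization to GAPDH; SD of triplicates; significance versus untreated control.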

MM1.S [13] = assay: Upregulation of FOXO3 […] expression in human MM1.S cells assessed as enhanced nuclear accumulation at 1 micromol/L after 24 hrs by immunofluorescence staining; assay type: functional, cell-based; conditions: dose 1.0 µmol/L
NCI-H929 [14] = assay: Synergistic activity against human NCI-H929 cells assessed as combination index […] at 0.25 uM incubated for 48 hrs by […]; assay type: functional; in short: as §2
MM1.S [15] = assay: Induction of apoptosis in human MM1.S cells assessed as necrotic cells at 2 micromol/L incubated for 12 hrs by annexin V/PI staining based flow cytometry (reference value: 0.17%); assay type: functional; conditions: dose 2 µmol/L, at 2 µM
MM1.S [16] = assay: Synergistic activity against human MM.1S cells assessed as combination index […] at 0.25 uM incubated for 48 hrs by MTT assay; assay type: functional; in short: as §2
NCI-H929 [17] = assay: Induction of apoptosis in human NCI-H929 cells assessed as viable cells at 5 micromol/L incubated for 48 hrs by annexin V/PI staining based flow cytometry (reference value: 95.6%); assay type: functional; conditions: NCI-H929, 48 h, dose 5 µmol/L, read-out: Activity
NCI-H929 [18] = assay: Induction of apoptosis in human NCI-H929 cells assessed as early apoptotic cells at 5 micromol/L incubated for 48 hrs by annexin V/PI staining based flow cytometry (reference value: 0.37%); assay type: functional; conditions: dose 5 µmol/L, at 5 µM
OPM-2/BTZ [19] = assay: Downregulation of EZH2 protein expression in human OPM-2/BTZ cells at 0.3 to 5 micromol/L for 6 to 48 hrs by Western blot analysis; assay type: functional, cell-based; conditions: dose 0.3-5 µmol/L, time 6-48 hrs
OPM-2 [20] = assay: Synergistic activity against human OPM-2 cells assessed as combination index preincubated in presence of 5 uM UNC1999 for 72 hrs followed by compound addition at 5 uM incubated for 48 hrs by MTS assay
NCI-H929 [21] = assay: Downregulation of phospho-Rb protein expression in human NCI-H929 cells incubated at 0.3 to 3 micromol/L for 48 hrs by Western blot analysis; assay type: functional, cell-based; conditions: dose 0.3-3 µmol/L; in short: as §1
OPM-2 [22] = assay: Effects on EZH2 protein expression in human OPM-2 cells at 3 micromol/L incubated for 24 hrs by Western blot analysis; assay type: functional, cell-based; conditions: dose 3.0 µmol/L
OPM-2/BTZ [23] = assay: Downregulation of EZH2 mRNA expression in human OPM-2/BTZ cells at 3 micromol/L after 24 hrs by qRT-PCR analysis; assay type: functional, cell-based; conditions: dose 3.0 µmol/L
NCI-H929 [24] = assay: Synergistic activity against human NCI-H929 cells assessed as combination index […] compound addition at 0.25 uM incubated for 48 hrs by […]; assay type: functional; in short: as §2
MM1.S [25] = assay: Induction of apoptosis in human MM1.S cells assessed as viable cells preincubated in presence of 5 micromol/L UNC1999 for 48 hrs followed by compound addition at 2 micromol/L incubated for 12 hrs by annexin V/PI staining based flow cytometry (reference value: 88.2%); assay type: functional; conditions: dose 2 µmol/L, at 2 µM
MM1.S [26] = assay: Upregulation of H3K27me3 protein expression in human MM1.S cells at 0.3 to 5 micromol/L for 6 to 48 hrs by Western blot analysis; assay type: functional, cell-based; conditions: dose 0.3-5 µmol/L, time 6-48 hrs
In short: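 H3K27me3 was detected by immunoblot in MM.1S and H929 cells. Cells were given graded TAS-117 for 48 h, or 5 μmol/L for the indicated times. Signal is quantified relative to the H3 loading control.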

MM1.S [27] = assay: Induction of apoptosis in human MM1.S cells assessed as late apoptotic cells at 2 micromol/L incubated for 12 hrs by annexin V/PI staining based flow cytometry (reference value: 3.6%); assay type: functional; conditions: dose 2 µmol/L, at 2 µM
MM1.S [28] = assay: Downregulation of EZH2 mRNA expression in human MM1.S cells at 0.3 to 3 micromol/L after 24 hrs by qRT-PCR analysis; assay type: functional, cell-based; conditions: dose 0.3-3 µmol/L; in short: as §3

C[C@]1(O)C[C@@](N)(c2ccc(-c3nc4n(c3-c3ccccc3)COc3ccncc3-4)cc2)C1 [PIFUSERTIB]
CI (OPM-2/BTZ [1]): 1.112
Activity (NCI-H929 [2]): 2.15%
CI (OPM-2 [3]): 5.39
Activity (NCI-H929 [4]): 6.81%
Activity (NCI-H929 [5]): Active
CI (MM1.S [6]): 0.619
CI (MM1.S [7]): 0.253
CI (OPM-2 [8]): 5.53
Activity (OPM-2/BTZ [9]): Dose-Dependent Effect
Activity (MM1.S [10]): Active
CI (OPM-2/BTZ [11]): 0.359
Activity (NCI-H929 [12]): Active
Activity (MM1.S [13]): Active
CI (NCI-H929 [14]): 0.712
Activity (MM1.S [15]): 0.23%
CI (MM1.S [16]): 0.307
viability at 5 µM (NCI-H929 [17]): 82.7%
Activity (NCI-H929 [18]): 9.69%
Activity (OPM-2/BTZ [19]): Active
CI (OPM-2 [20]): 6.32
Activity (NCI-H929 [21]): Active
Activity (OPM-2 [22]): inactive
Activity (OPM-2/BTZ [23]): Active
CI (NCI-H929 [24]): 7.428
Activity (MM1.S [25]): 33%
Activity (MM1.S [26]): Active
Activity (MM1.S [27]): 4.57%
Activity (MM1.S [28]): Active
